Experimental data published in ChEMBL document CHEMBL1649574, “Prevalence and characterization of heterogeneous vancomycin-intermediate Staphylococcus aureus isolates from 14 cities in China” (2009).
In brackets after ≈: the same amount, converted by molar mass.

How the values were obtained:
Type in all cases: functional
Staphylococcus aureus [1] = experiment: Antimicrobial activity against SCCmec type III vancomycin-intermediate Staphylococcus aureus isolate b6k7974 by agar dilution method
Procedure, shortened: (§1)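 Agar-dilution MICs were measured on a subset of 200 blood MRSA isolates from China. Agents: oxacillin, rifampin, gentamicin, levofloxacin, erythromycin, vancomycin, teicoplanin, tigecycline, ceftobiprole and linezolid. Phenotype came from the PAP-AUC ratio of each isolate to S. aureus Mu3 (VSSA <0.9; hVISA 0.9 to 1.3; VISA ≥1.3), read on BHI agar with 0 to 8.0 mg/liter vancomycin after 48 h at 35°C.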

Staphylococcus aureus [2] = experiment: Antimicrobial activity against SCCmec type III vancomycin-intermediate Staphylococcus aureus isolate gz07030 by agar dilution method; procedure, shortened: as §1
Staphylococcus aureus [3] = experiment: Antimicrobial activity against SCCmec type III vancomycin-intermediate Staphylococcus aureus isolate 15b52 by agar dilution method; procedure, shortened: as §1
Staphylococcus aureus [4] = experiment: Antimicrobial activity against SCCmec type III vancomycin-intermediate Staphylococcus aureus isolate b4k6307 by agar dilution method; procedure, shortened: as §1
Staphylococcus aureus [5] = experiment: Antimicrobial activity against SCCmec type III vancomycin-intermediate Staphylococcus aureus isolate b5k3578 by agar dilution method; procedure, shortened: as §1
Staphylococcus aureus [6] = experiment: Antimicrobial activity against SCCmec type II vancomycin-intermediate Staphylococcus aureus isolate 4sy32 by agar dilution method; procedure, shortened: as §1
Staphylococcus aureus [7] = experiment: Antimicrobial activity against SCCmec type III vancomycin-intermediate Staphylococcus aureus isolate gz06051 by agar dilution method; procedure, shortened: as §1
Staphylococcus aureus [8] = experiment: Antimicrobial activity against SCCmec type III vancomycin-intermediate Staphylococcus aureus isolate b3k2345 by agar dilution method; procedure, shortened: as §1
Staphylococcus aureus [9] = experiment: Antimicrobial activity against SCCmec type II vancomycin-intermediate Staphylococcus aureus isolate 4sy39 by agar dilution method; procedure, shortened: as §1
Staphylococcus aureus [10] = experiment: Antimicrobial activity against SCCmec type III vancomycin-intermediate Staphylococcus aureus isolate b6k1642 by agar dilution method; procedure, shortened: as §1
Staphylococcus aureus [11] = experiment: Antimicrobial activity against SCCmec type II vancomycin-intermediate Staphylococcus aureus isolate sh06024 by agar dilution method; procedure, shortened: as §1
Staphylococcus aureus [12] = experiment: Antimicrobial activity against SCCmec type III vancomycin-intermediate Staphylococcus aureus isolate zj07028 by agar dilution method; procedure, shortened: as §1
Staphylococcus aureus [13] = experiment: Antimicrobial activity against SCCmec type II vancomycin-intermediate Staphylococcus aureus isolate 6zjsau7 by agar dilution method; procedure, shortened: as §1
Staphylococcus aureus [14] = experiment: Antimicrobial activity against SCCmec type II vancomycin-intermediate Staphylococcus aureus isolate 07b63 by agar dilution method; procedure, shortened: as §1
Staphylococcus aureus [15] = experiment: Antimicrobial activity against SCCmec type III vancomycin-intermediate Staphylococcus aureus isolate xa07029 by agar dilution method; procedure, shortened: as §1
Staphylococcus aureus [16] = experiment: Antimicrobial activity against SCCmec type III vancomycin-intermediate Staphylococcus aureus isolate b5k3529 by agar dilution method; procedure, shortened: as §1
Staphylococcus aureus [17] = experiment: Antimicrobial activity against SCCmec type III vancomycin-intermediate Staphylococcus aureus isolate 5zjsau3 by agar dilution method; procedure, shortened: as §1
Staphylococcus aureus [18] = experiment: Antimicrobial activity against SCCmec type III vancomycin-intermediate Staphylococcus aureus isolate bd4768 by agar dilution method; procedure, shortened: as §1
Staphylococcus aureus [19] = experiment: Antimicrobial activity against SCCmec type III vancomycin-intermediate Staphylococcus aureus isolate b3k5923 by agar dilution method; procedure, shortened: as §1
Staphylococcus aureus [20] = experiment: Antimicrobial activity against SCCmec type II vancomycin-intermediate Staphylococcus aureus isolate b2k4781 by agar dilution method; procedure, shortened: as §1
Staphylococcus aureus [21] = experiment: Antimicrobial activity against SCCmec type IV vancomycin-intermediate Staphylococcus aureus isolate 06b41 by agar dilution method; procedure, shortened: as §1
Staphylococcus aureus [22] = experiment: Antimicrobial activity against SCCmec type III vancomycin-intermediate Staphylococcus aureus isolate gs07022 by agar dilution method; procedure, shortened: as §1
Staphylococcus aureus [23] = experiment: Antimicrobial activity against SCCmec type III vancomycin-intermediate Staphylococcus aureus isolate 11b091 by agar dilution method; procedure, shortened: as §1
Staphylococcus aureus [24] = experiment: Antimicrobial activity against SCCmec type III vancomycin-intermediate Staphylococcus aureus isolate gz06040 by agar dilution method; procedure, shortened: as §1
Staphylococcus aureus [25] = experiment: Antimicrobial activity against SCCmec type III vancomycin-intermediate Staphylococcus aureus isolate sh07043 by agar dilution method; procedure, shortened: as §1
Staphylococcus aureus [26] = experiment: Antimicrobial activity against SCCmec type III vancomycin-intermediate Staphylococcus aureus isolate b2k3421 by agar dilution method; procedure, shortened: as §1
Staphylococcus aureus [27] = experiment: Antimicrobial activity against SCCmec type III vancomycin-intermediate Staphylococcus aureus isolate 13b16 by agar dilution method; procedure, shortened: as §1

## CC[C@H]1OC(=O)[C@H](C)[C@@H](O[C@H]2C[C@@](C)(OC)[C@@H](O)[C@H](C)O2)[C@H](C)[C@@H](O[C@@H]2O[C@H](C)C[C@H](N(C)C)[C@H]2O)[C@](C)(OC)C[C@@H](C)C(=O)[C@H](C)[C@@H](O)[C@]1(C)O [CLARITHROMYCIN]
Staphylococcus aureus [1]
  MIC: 64 µg/mL (≈ 85.6 µM)
Staphylococcus aureus [2]
  MIC: 64 µg/mL (≈ 85.6 µM)
Staphylococcus aureus [3]
  MIC: 16 µg/mL (≈ 21.4 µM)
Staphylococcus aureus [4]
  MIC: 16 µg/mL (≈ 21.4 µM)
Staphylococcus aureus [5]
  MIC: 32 µg/mL (≈ 42.8 µM)
Staphylococcus aureus [6]
  MIC: 32 µg/mL (≈ 42.8 µM)
Staphylococcus aureus [7]
  MIC: 64 µg/mL (≈ 85.6 µM)
Staphylococcus aureus [8]
  MIC: 64 µg/mL (≈ 85.6 µM)
Staphylococcus aureus [9]
  MIC: 32 µg/mL (≈ 42.8 µM)
Staphylococcus aureus [10]
  MIC: 64 µg/mL (≈ 85.6 µM)
Staphylococcus aureus [11]
  MIC: 32 µg/mL (≈ 42.8 µM)
Staphylococcus aureus [12]
  MIC: 32 µg/mL (≈ 42.8 µM)
Staphylococcus aureus [13]
  MIC: > 64 µg/mL
Staphylococcus aureus [14]
  MIC: 64 µg/mL (≈ 85.6 µM)
Staphylococcus aureus [15]
  MIC: 32 µg/mL (≈ 42.8 µM)
Staphylococcus aureus [16]
  MIC: 64 µg/mL (≈ 85.6 µM)
Staphylococcus aureus [17]
  MIC: 32 µg/mL (≈ 42.8 µM)
Staphylococcus aureus [18]
  MIC: 64 µg/mL (≈ 85.6 µM)
Staphylococcus aureus [19]
  MIC: 64 µg/mL (≈ 85.6 µM)
Staphylococcus aureus [20]
  MIC: 64 µg/mL (≈ 85.6 µM)
Staphylococcus aureus [21]
  MIC: 1 µg/mL (≈ 1.34 µM)
Staphylococcus aureus [22]
  MIC: 64 µg/mL (≈ 85.6 µM)
Staphylococcus aureus [23]
  MIC: > 64 µg/mL
Staphylococcus aureus [24]
  MIC: 32 µg/mL (≈ 42.8 µM)
Staphylococcus aureus [25]
  MIC: > 64 µg/mL
Staphylococcus aureus [26]
  MIC: 64 µg/mL (≈ 85.6 µM)
Staphylococcus aureus [27]
  MIC: 16 µg/mL (≈ 21.4 µM)

## CC[C@H]1OC(=O)[C@H](C)[C@@H](O[C@H]2C[C@@](C)(OC)[C@@H](O)[C@H](C)O2)[C@H](C)[C@@H](O[C@@H]2O[C@H](C)C[C@H](N(C)C)[C@H]2O)[C@](C)(O)C[C@@H](C)C(=O)[C@H](C)[C@@H](O)[C@]1(C)O [ERYTHROMYCIN]
Staphylococcus aureus [1]
  MIC: > 256 µg/mL
Staphylococcus aureus [2]
  MIC: > 256 µg/mL
Staphylococcus aureus [3]
  MIC: 256 µg/mL (≈ 349 µM)
Staphylococcus aureus [4]
  MIC: > 256 µg/mL
Staphylococcus aureus [5]
  MIC: 2 µg/mL (≈ 2.73 µM)
Staphylococcus aureus [6]
  MIC: 1 µg/mL (≈ 1.36 µM)
Staphylococcus aureus [7]
  MIC: 0.25 µg/mL (≈ 0.341 µM)
Staphylococcus aureus [8]
  MIC: > 256 µg/mL
Staphylococcus aureus [9]
  MIC: 256 µg/mL (≈ 349 µM)
Staphylococcus aureus [10]
  MIC: > 256 µg/mL
Staphylococcus aureus [11]
  MIC: > 256 µg/mL
Staphylococcus aureus [12]
  MIC: > 256 µg/mL
Staphylococcus aureus [13]
  MIC: > 256 µg/mL
Staphylococcus aureus [14]
  MIC: > 256 µg/mL
Staphylococcus aureus [15]
  MIC: > 256 µg/mL
Staphylococcus aureus [16]
  MIC: > 256 µg/mL
Staphylococcus aureus [17]
  MIC: > 256 µg/mL
Staphylococcus aureus [18]
  MIC: > 256 µg/mL
Staphylococcus aureus [19]
  MIC: > 256 µg/mL
Staphylococcus aureus [20]
  MIC: > 256 µg/mL
Staphylococcus aureus [21]
  MIC: 128 µg/mL (≈ 174 µM)
Staphylococcus aureus [22]
  MIC: > 256 µg/mL
Staphylococcus aureus [23]
  MIC: > 256 µg/mL
Staphylococcus aureus [24]
  MIC: > 256 µg/mL
Staphylococcus aureus [25]
  MIC: > 256 µg/mL
Staphylococcus aureus [26]
  MIC: > 256 µg/mL
Staphylococcus aureus [27]
  MIC: > 256 µg/mL

## C[C@H]1COc2c(N3CCN(C)CC3)c(F)cc3c(=O)c(C(=O)O)cn1c23.C[C@H]1COc2c(N3CCN(C)CC3)c(F)cc3c(=O)c(C(=O)O)cn1c23.O [LEVOFLOXACIN]
Staphylococcus aureus [1]
  MIC: 64 µg/mL
Staphylococcus aureus [2]
  MIC: 64 µg/mL
Staphylococcus aureus [3]
  MIC: 4 µg/mL
Staphylococcus aureus [4]
  MIC: 4 µg/mL
Staphylococcus aureus [5]
  MIC: 16 µg/mL
Staphylococcus aureus [6]
  MIC: 8 µg/mL
Staphylococcus aureus [7]
  MIC: 64 µg/mL
Staphylococcus aureus [8]
  MIC: 16 µg/mL
Staphylococcus aureus [9]
  MIC: 16 µg/mL
Staphylococcus aureus [10]
  MIC: 16 µg/mL
Staphylococcus aureus [11]
  MIC: 8 µg/mL
Staphylococcus aureus [12]
  MIC: 8 µg/mL
Staphylococcus aureus [13]
  MIC: 32 µg/mL
Staphylococcus aureus [14]
  MIC: 8 µg/mL
Staphylococcus aureus [15]
  MIC: 8 µg/mL
Staphylococcus aureus [16]
  MIC: 16 µg/mL
Staphylococcus aureus [17]
  MIC: 16 µg/mL
Staphylococcus aureus [18]
  MIC: 32 µg/mL
Staphylococcus aureus [19]
  MIC: 32 µg/mL
Staphylococcus aureus [20]
  MIC: 32 µg/mL
Staphylococcus aureus [21]
  MIC: 0.25 µg/mL
Staphylococcus aureus [22]
  MIC: 32 µg/mL
Staphylococcus aureus [23]
  MIC: 32 µg/mL
Staphylococcus aureus [24]
  MIC: 64 µg/mL
Staphylococcus aureus [25]
  MIC: 32 µg/mL
Staphylococcus aureus [26]
  MIC: 16 µg/mL
Staphylococcus aureus [27]
  MIC: 32 µg/mL
